Laboratory results: ChEMBL document CHEMBL1800074, “Novel quinoxaline derivatives for in vivo imaging of β-amyloid plaques in the brain” (Bioorg Med Chem Lett, 2011)
Each block holds one compound with its values, some of them ahead of it. Active and inactive are the calls of the source. The rule behind the calls is not given here.

Assays:
[1] = Displacement of [125I]IMPY from amyloid beta (1-42) after 2 hrs by gamma counting
Outline: (§1)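 Competition binding against [125I]IMPY on aggregated Aβ1-42, with inhibition curves built from the test ligand displacing the radioligand.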

[2] = biological target: Amyloid-beta precursor protein (Homo sapiens) (UniProt P05067); experiment: Binding affinity to amyloid beta (1-42) plaque in brain of patient with Alzheimer's disease at 185 KBq/100ul after 1 hr by immunofluorescence staining method; type: tissue-based; details: tested as the 125I-labelled form
Sequence of Amyloid-beta precursor protein (Homo sapiens) (P05067 whole entry): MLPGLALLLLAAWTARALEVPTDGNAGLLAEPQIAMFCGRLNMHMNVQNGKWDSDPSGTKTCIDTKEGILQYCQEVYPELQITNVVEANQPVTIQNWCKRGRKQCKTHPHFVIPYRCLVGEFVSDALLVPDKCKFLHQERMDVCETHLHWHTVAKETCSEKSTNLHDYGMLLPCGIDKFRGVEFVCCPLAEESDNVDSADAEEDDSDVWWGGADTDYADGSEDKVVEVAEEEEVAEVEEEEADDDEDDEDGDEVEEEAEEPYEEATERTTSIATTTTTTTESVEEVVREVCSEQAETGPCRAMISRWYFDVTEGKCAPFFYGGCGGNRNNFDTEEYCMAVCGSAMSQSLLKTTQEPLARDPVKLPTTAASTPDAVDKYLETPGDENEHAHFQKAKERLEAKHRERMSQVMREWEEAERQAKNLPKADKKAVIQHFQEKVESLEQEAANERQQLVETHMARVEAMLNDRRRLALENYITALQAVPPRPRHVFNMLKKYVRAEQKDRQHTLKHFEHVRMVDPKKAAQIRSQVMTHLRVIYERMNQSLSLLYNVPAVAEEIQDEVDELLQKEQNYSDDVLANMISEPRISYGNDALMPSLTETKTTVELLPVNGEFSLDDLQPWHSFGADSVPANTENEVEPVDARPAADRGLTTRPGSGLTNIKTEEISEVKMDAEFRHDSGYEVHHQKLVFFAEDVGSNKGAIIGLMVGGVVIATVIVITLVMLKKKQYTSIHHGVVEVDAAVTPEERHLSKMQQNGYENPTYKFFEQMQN
Outline: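 In vitro autoradiography with the 125I-labelled ligand on brain sections from an Alzheimer's disease patient. Plaque presence and distribution were confirmed by immunohistochemical staining with a monoclonal Aβ antibody.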

Mus musculus = organism: Mus musculus; experiment: Binding affinity to amyloid beta plaque in APP/PS1 transgenic C57BL/6 mouse brain cortex at 185 KBq/100 ul after 1 hr by thioflavin S-fluorescence staining method; type: tissue-based; details: C57BL6, tested as the 125I-labelled form
[3] = Binding affinity to amyloid beta (1-42) after 2 hrs by gamma counting; outline: as §1
Blood [4] = experiment: Biodistribution in ddY mouse blood at 37 KBq/100 ul, iv after 2 mins by gamma counting; type: ADME, organism-based; details: in vivo
Outline: (§2)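 Normal ddY mice got an iv injection of the 125I-labelled ligand (no carrier added, radiochemical purity >98%). Organs were collected at 2, 30, 60 and 120 min. Activity is given as % injected dose per gram; stomach is given as % injected dose per organ. Values are the average of five mice ± standard deviation.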

Blood [5] = experiment: Biodistribution in ddY mouse blood at 37 KBq/100 ul, iv after 30 mins by gamma counting; type: ADME, organism-based; details: in vivo, 0.5 h; outline: as §2
Blood [6] = experiment: Biodistribution in ddY mouse blood at 37 KBq/100 ul, iv after 60 mins by gamma counting; type: ADME, organism-based; details: in vivo, 1 h; outline: as §2
Blood [7] = experiment: Biodistribution in ddY mouse blood at 37 KBq/100 ul, iv after 120 mins by gamma counting; type: ADME, organism-based; details: in vivo, 2 h; outline: as §2
Brain [8] = experiment: Biodistribution in ddY mouse brain at 37 KBq/100 ul, iv after 2 mins by gamma counting; type: ADME, organism-based; details: in vivo; outline: as §2
Brain [9] = experiment: Biodistribution in ddY mouse brain at 37 KBq/100 ul, iv after 30 mins by gamma counting; type: ADME, organism-based; details: in vivo, 0.5 h; outline: as §2
Brain [10] = experiment: Biodistribution in ddY mouse brain at 37 KBq/100 ul, iv after 60 mins by gamma counting; type: ADME, organism-based; details: in vivo, 1 h; outline: as §2
Brain [11] = experiment: Biodistribution in ddY mouse brain at 37 KBq/100 ul, iv after 120 mins by gamma counting; type: ADME, organism-based; details: in vivo, 2 h; outline: as §2
Heart [12] = experiment: Biodistribution in ddY mouse heart at 37 KBq/100 ul, iv after 2 mins by gamma counting; type: ADME, organism-based; details: in vivo; outline: as §2
Heart [13] = experiment: Biodistribution in ddY mouse heart at 37 KBq/100 ul, iv after 30 mins by gamma counting; type: ADME, organism-based; details: in vivo, 0.5 h; outline: as §2
Heart [14] = experiment: Biodistribution in ddY mouse heart at 37 KBq/100 ul, iv after 60 mins by gamma counting; type: ADME, organism-based; details: in vivo, 1 h; outline: as §2
Heart [15] = experiment: Biodistribution in ddY mouse heart at 37 KBq/100 ul, iv after 120 mins by gamma counting; type: ADME, organism-based; details: in vivo, 2 h; outline: as §2
Liver [16] = experiment: Biodistribution in ddY mouse liver at 37 KBq/100 ul, iv after 2 mins by gamma counting; type: ADME, organism-based; details: in vivo; outline: as §2
Liver [17] = experiment: Biodistribution in ddY mouse liver at 37 KBq/100 ul, iv after 30 mins by gamma counting; type: ADME, organism-based; details: in vivo, 0.5 h; outline: as §2
Liver [18] = experiment: Biodistribution in ddY mouse liver at 37 KBq/100 ul, iv after 60 mins by gamma counting; type: ADME, organism-based; details: in vivo, 1 h; outline: as §2
Liver [19] = experiment: Biodistribution in ddY mouse liver at 37 KBq/100 ul, iv after 120 mins by gamma counting; type: ADME, organism-based; details: in vivo, 2 h; outline: as §2
Spleen [20] = experiment: Biodistribution in ddY mouse spleen at 37 KBq/100 ul, iv after 2 mins by gamma counting; type: ADME, organism-based; details: in vivo; outline: as §2
Spleen [21] = experiment: Biodistribution in ddY mouse spleen at 37 KBq/100 ul, iv after 30 mins by gamma counting; type: ADME, organism-based; details: in vivo, 0.5 h; outline: as §2
Spleen [22] = experiment: Biodistribution in ddY mouse spleen at 37 KBq/100 ul, iv after 60 mins by gamma counting; type: ADME, organism-based; details: in vivo, 1 h; outline: as §2
Spleen [23] = experiment: Biodistribution in ddY mouse spleen at 37 KBq/100 ul, iv after 120 mins by gamma counting; type: ADME, organism-based; details: in vivo, 2 h; outline: as §2
Lung [24] = experiment: Biodistribution in ddY mouse lung at 37 KBq/100 ul, iv after 2 mins by gamma counting; type: ADME, organism-based; details: in vivo; outline: as §2
Lung [25] = experiment: Biodistribution in ddY mouse lung at 37 KBq/100 ul, iv after 30 mins by gamma counting; type: ADME, organism-based; details: in vivo, 0.5 h; outline: as §2
Lung [26] = experiment: Biodistribution in ddY mouse lung at 37 KBq/100 ul, iv after 60 mins by gamma counting; type: ADME, organism-based; details: in vivo, 1 h; outline: as §2
Lung [27] = experiment: Biodistribution in ddY mouse lung at 37 KBq/100 ul, iv after 120 mins by gamma counting; type: ADME, organism-based; details: in vivo, 2 h; outline: as §2
Kidney [28] = experiment: Biodistribution in ddY mouse kidney at 37 KBq/100 ul, iv after 2 mins by gamma counting; type: ADME, organism-based; details: in vivo; outline: as §2
Kidney [29] = experiment: Biodistribution in ddY mouse kidney at 37 KBq/100 ul, iv after 30 mins by gamma counting; type: ADME, organism-based; details: in vivo, 0.5 h; outline: as §2
Kidney [30] = experiment: Biodistribution in ddY mouse kidney at 37 KBq/100 ul, iv after 60 mins by gamma counting; type: ADME, organism-based; details: in vivo, 1 h; outline: as §2
Kidney [31] = experiment: Biodistribution in ddY mouse kidney at 37 KBq/100 ul, iv after 120 mins by gamma counting; type: ADME, organism-based; details: in vivo, 2 h; outline: as §2
Stomach [32] = experiment: Biodistribution in ddY mouse stomach assessed per organ at 37 KBq/100 ul, iv after 2 mins by gamma counting; type: ADME, organism-based; details: in vivo; outline: as §2
Stomach [33] = experiment: Biodistribution in ddY mouse stomach assessed per organ at 37 KBq/100 ul, iv after 30 mins by gamma counting; type: ADME, organism-based; details: in vivo, 0.5 h; outline: as §2
Stomach [34] = experiment: Biodistribution in ddY mouse stomach assessed per organ at 37 KBq/100 ul, iv after 60 mins by gamma counting; type: ADME, organism-based; details: in vivo, 1 h; outline: as §2
Stomach [35] = experiment: Biodistribution in ddY mouse stomach assessed per organ at 37 KBq/100 ul, iv after 120 mins by gamma counting; type: ADME, organism-based; details: in vivo, 2 h; outline: as §2
Intestine [36] = experiment: Biodistribution in ddY mouse intestine at 37 KBq/100 ul, iv after 2 mins by gamma counting; type: ADME, organism-based; details: in vivo; outline: as §2
Intestine [37] = experiment: Biodistribution in ddY mouse intestine at 37 KBq/100 ul, iv after 30 mins by gamma counting; type: ADME, organism-based; details: in vivo, 0.5 h; outline: as §2
Intestine [38] = experiment: Biodistribution in ddY mouse intestine at 37 KBq/100 ul, iv after 60 mins by gamma counting; type: ADME, organism-based; details: in vivo, 1 h; outline: as §2
Intestine [39] = experiment: Biodistribution in ddY mouse intestine at 37 KBq/100 ul, iv after 120 mins by gamma counting; type: ADME, organism-based; details: in vivo, 2 h; outline: as §2
Brain [40] = experiment: Ratio of drug uptake after 2 mins to drug uptake in 120 mins in ddY mouse brain at 37 KBq/100 ul, iv; type: ADME, organism-based; details: in vivo
Outline: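 Brain uptake (% injected dose per gram) in normal ddY mice after iv injection of the 125I-labelled ligand. The value is the brain 2 min / brain 120 min ratio, from five mice per time point.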

[41] = Lipophilicity, log D of the compound; type: physicochemical; details: octanol/water

- Ki [1]: 4.1 nM
- Activity [2]: Active
- Activity (Mus musculus): Active
Structure (SMILES): CN(C)c1ccc(-c2cnc3cc(I)ccc3n2)cc1

- Kd [3]: 0.43 nM
Structure (SMILES): CN(C)c1ccc(-c2cn3cc([123I])ccc3n2)cc1

- Drug uptake (Blood [4]): 4.71 % ID/g
- Drug uptake (Blood [5]): 2.88 % ID/g
- Drug uptake (Blood [6]): 2.98 % ID/g
- Drug uptake (Blood [7]): 1.88 % ID/g
- Drug uptake (Brain [8]): 6.03 % ID/g
- Drug uptake (Brain [9]): 5.21 % ID/g
- Drug uptake (Brain [10]): 2.91 % ID/g
- Drug uptake (Brain [11]): 1.12 % ID/g
- Drug uptake (Heart [12]): 14.91 % ID/g
- Drug uptake (Heart [13]): 2.53 % ID/g
- Drug uptake (Heart [14]): 2.17 % ID/g
- Drug uptake (Heart [15]): 1.22 % ID/g
- Drug uptake (Liver [16]): 30.49 % ID/g
- Drug uptake (Liver [17]): 15.73 % ID/g
- Drug uptake (Liver [18]): 12.5 % ID/g
- Drug uptake (Liver [19]): 7.53 % ID/g
- Drug uptake (Spleen [20]): 5.69 % ID/g
- Drug uptake (Spleen [21]): 2.82 % ID/g
- Drug uptake (Spleen [22]): 2.22 % ID/g
- Drug uptake (Spleen [23]): 1.17 % ID/g
- Drug uptake (Lung [24]): 14.53 % ID/g
- Drug uptake (Lung [25]): 3.99 % ID/g
- Drug uptake (Lung [26]): 3.53 % ID/g
- Drug uptake (Lung [27]): 1.95 % ID/g
- Drug uptake (Kidney [28]): 19.67 % ID/g
- Drug uptake (Kidney [29]): 8.76 % ID/g
- Drug uptake (Kidney [30]): 6.68 % ID/g
- Drug uptake (Kidney [31]): 3.96 % ID/g
- Drug uptake (Stomach [32]): 2.06 %ID
- Drug uptake (Stomach [33]): 3.28 %ID
- Drug uptake (Stomach [34]): 5.39 %ID
- Drug uptake (Stomach [35]): 8.62 %ID
- Drug uptake (Intestine [36]): 3.43 % ID/g
- Drug uptake (Intestine [37]): 18.62 % ID/g
- Drug uptake (Intestine [38]): 22.5 % ID/g
- Drug uptake (Intestine [39]): 16.93 % ID/g
- Ratio (Brain [40]): 5.38
- logD [41]: 4.02
Structure (SMILES): CN(C)c1ccc(-c2cnc3cc([125I])ccc3n2)cc1

- Ki [1]: 10.7 nM
Structure (SMILES): Nc1ccc(-c2cnc3cc(I)ccc3n2)cc1

- Ki [1]: 7.7 nM
Structure (SMILES): CNc1ccc(-c2cnc3cc(I)ccc3n2)cc1

- Ki [1]: 2.6 nM
Structure (SMILES): CN(C)c1ccc(-c2cnc3cc(Br)ccc3n2)cc1

- Ki [1]: 3 nM
Structure (SMILES): CNc1ccc(-c2ccc3cc(OCCOCCOCCF)ccc3c2)cc1

- Ki [1]: 1.6 nM
Structure (SMILES): CNc1ccc2cc(-c3ccc(OCCOCCOCCF)cc3)ccc2c1
